FN deposit inh: fibronectin deposition inhibition; actives 0.086% (n = 350,000); AH1F fibroblasts, Alexa488-fibronectin deposition fluorescence, overnight; inhibition, % at 12.6 µM;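 active means mean inhibition across replicates of 30% or more, regardless of how many single replicates reach that level; inconclusive means mean under 30% yet at least half of replicates reach 30%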;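 further: positive control wells lacked labelled fibronectin entirely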
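Schedule: 1 h cell adhesion before compound, then overnight fibronectin incubation; test system: AH1F fibroblast monolayer depositing Alexa488-labelled fibronectin into matrix; quantity: 10000 AH1F cells per well; probe or stimulus: fluorescent fibronectin at 24 nM final; signal: fluorescence, ex 485 nm, em 525 nm; evaluation: percent inhibition as loss of matrix-bound fibronectin fluorescence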
CaV13 ICDI inh: Disruptors of the CACNA1D IQ motif to Ca2+-dependent inactivation inhibitor domain association, primary screening, Förster resonance energy transfer in intact living …; HEK cells, CFP/YFP FRET ICDI-IQ, plate reader, 10 min; percent FRET-ratio fall versus neutral wells; actives 0.098% (n = 340,000); inhibition, % at 12.3 µM;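 active means mean replicate inhibition of at least 30% and at least 1% of replicates passing that level; inconclusive means only one of the two criteria is met; inactive means neither criterion is met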;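 further: 0% = median of the neutral control wells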
RAD54 branch: inhibitors of human RAD54 branch migration. RAD54 Holliday junction branch migration, FAM/BHQ fluorescence. actives 0.14% (n = 360,000). AID 602329. inhibition, % at 10.4 µM;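 active means mean normalized replicate activity at least 40 and at least half of replicates scoring 40 or more; inconclusive means only one of the two criteria met; inactive means mean below 40 and under half of replicates reaching 40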;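 further: 0% = median of neutral control wells and 100% = median of positive control wells; inhibitors cause a drop in the FAM fluorescence signal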
N-glyco inh: blocks N-linked glycosylation in D54 reporter cells; actives 0.23% (n = 360,000); AID 588692; D54 ERlucT glycosylation luciferase reporter, 24 h; percent of 100 nM tunicamycin response; reporter increase, % at 12.5 µM;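 active means mean luciferase reporter signal, scaled so untreated is 0 and the glycosylation-blocking control 100, at or above a set limit in every replicate; inconclusive means mean reaches the limit but not every replicate does; inactive means mean below the limit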;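 further: luciferase carries N-glycosylation sites so blocking glycosylation raises the light; 0% = median of neutral control wells and 100% = median of 100 nM tunicamycin wells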
RAD52 anneal inh: RAD52 (human) annealing inhibition | P43351 | recombinant RAD52 DNA annealing, FRET fluorescence | inhibition, % at 18.7 µM | actives 0.46% (n = 360,000);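 active means every replicate showing at least 50% inhibition; inconclusive means mean inhibition at least 50% but not in every replicate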
Target sequence (P43351 whole entry, looked up): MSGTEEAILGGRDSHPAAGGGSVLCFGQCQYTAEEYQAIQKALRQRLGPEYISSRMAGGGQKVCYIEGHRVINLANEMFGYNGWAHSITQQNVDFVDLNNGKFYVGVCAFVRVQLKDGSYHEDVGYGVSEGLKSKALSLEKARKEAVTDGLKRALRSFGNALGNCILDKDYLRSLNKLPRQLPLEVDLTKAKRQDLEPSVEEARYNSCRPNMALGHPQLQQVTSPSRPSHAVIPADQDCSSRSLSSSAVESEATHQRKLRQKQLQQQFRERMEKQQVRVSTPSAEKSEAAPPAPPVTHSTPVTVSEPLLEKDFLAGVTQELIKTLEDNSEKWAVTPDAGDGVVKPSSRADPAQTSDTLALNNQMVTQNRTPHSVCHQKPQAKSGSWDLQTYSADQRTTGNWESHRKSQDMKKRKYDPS
* = called active by the depositor; ? = inconclusive; nt = not tested or not shown; + = active, no number. Only some compounds are listed: those with a hit (about 0.7% of all), similar ones and a draw of the others.

SMILES	FN deposit inh	CaV13 ICDI inh	RAD54 branch	N-glyco inh	RAD52 anneal inh
COc1ccccc1-c1csc(C(NC(C)=O)c2ccccc2)n1 (stereo not drawn)	6	-10	-21	42*	-16
CCOC(=O)N1CCN(C(=O)C2CCN(c3nnc(-n4cccc4)s3)CC2)CC1	2	-2	-3	1	-10
NC(=O)C1=C[C@H](c2coc3ccccc3c2=O)C[C@H](OCCCCO)O1	33*	-5	5	1	-12
Cc1cc(NCCCN2CCOCC2)n2c(nc3ccccc32)c1C#N	8	-4	53*	3	nt
C[C@H](CO)N1C[C@H](C)[C@H](CN(C)Cc2ccc(Oc3ccccc3)cc2)Oc2ccc(NC(=O)CCCN(C)C)cc2CC1=O	nt	nt	9	nt	58*
COc1ccc2c3c(n(C)c2c1)[C@H](CO)N(C(=O)Nc1ccc(F)cc1)CC31CCN(Cc2ccccc2F)CC1	nt	nt	nt	nt	55*
O=C(N/N=C\c1ccc(CNS(=O)(=O)c2ccc(Cl)cc2)o1)C(=O)Nc1ccc(Oc2ccccc2)cc1	nt	-8	nt	52*	nt
CCNC(=O)c1cc2c(=O)n3cccc(C)c3nc2n(Cc2ccc(C)cc2)c1=N	nt	55*	25	2	nt
C[C@H](NC(=O)C[C@@H]1CC[C@H](NC(=O)Cc2ccccn2)[C@H](CO)O1)c1ccccc1	-2	nt	1	nt	13
O=C(CCN1C(=O)/C(=C\c2ccccc2)SC1=S)N1CCCCC1	3	-7	10	56*	-2
CC(=O)N(C)C[C@@H]1Oc2ncc(C#Cc3ccncc3)cc2C(=O)N([C@H](C)CO)C[C@@H]1C	-6	nt	2	nt	2
O=c1[nH]c2cc([N+](=O)[O-])cc(Cl)c2c2ccccc12	8	-2	-2	1	-2
COc1ccc(C#Cc2ccc3c(c2)[C@H]2[C@H](CCN2C(=O)c2ccncc2)[C@@H](CO)N3)cc1	-34	nt	nt	nt	51*
COc1ccc(C(=O)Oc2cc(N)n(S(=O)(=O)c3ccccc3)n2)cc1	0	97*	nt	2	-11
C[C@@H]1CN([C@H](C)CO)C(=O)c2cc(NC(=O)Cc3ccccc3)ccc2O[C@@H]1CN(C)C(=O)Nc1ccc2c(c1)OCO2	nt	nt	11	nt	4
N#C[C@@H]1[C@@H](c2ccccc2C2=CCCC2)[C@@H](CO)N1C(=O)NC1CCCCC1	3	nt	nt	nt	-19
O=C(C[C@@H]1CC[C@@H]2[C@H](COC[C@@H](O)CN2Cc2cc(F)ccc2F)O1)NCc1ccc(Cl)cc1	-3	nt	-11	nt	8
OC1CCCN(Cc2ccc3ccc4cccc5ccc2c3c45)C1 (stereo not drawn)	nt	nt	91*	57*	nt
COc1ccc(CN(C)C[C@@H]2Oc3ccc(NC(=O)Nc4ccccc4)cc3C(=O)N([C@@H](C)CO)C[C@H]2C)cc1	nt	nt	53*	nt	17
c1ccc2[nH]c(SCc3cn4cccnc4n3)nc2c1	31*	-4	nt	1	nt
Cc1nn(-c2ccc(Cl)cc2)c(Cl)c1/C=C(\C#N)C(N)=O	11	-5	9	9	-25
CC(C)c1cn(CC[C@@H]2CC[C@H](NS(=O)(=O)c3ccccc3)[C@@H](CO)O2)nn1	nt	nt	3	nt	4
CC(=O)N1CC(=O)N2[C@H](CO)[C@@H](c3ccc(-c4ccncc4)cc3)[C@@H]2C1	nt	nt	nt	nt	3
O=C(Nc1ccc(Cc2ccncc2)cc1)c1cccc([N+](=O)[O-])c1	nt	6	7	-4	4
COc1cc(C2C(C#N)=C(N)Oc3cc(O)ccc32)cc(OC)c1OC (stereo not drawn)	-2	5	-3	46*	nt
SMILES	FN deposit inh	CaV13 ICDI inh	RAD54 branch	N-glyco inh	RAD52 anneal inh
NC(=O)c1cc([N+](=O)[O-])ccc1NCc1cccnc1	0	42*	nt	2	-18
CC(=O)N(C)C[C@H]1Oc2ncc(-c3ccc(C)cc3)cc2C(=O)N([C@@H](C)CO)C[C@@H]1C	nt	nt	6	nt	2
C[C@H](CO)N1C[C@H](C)[C@H](CN(C)C)Oc2ccc(NS(=O)(=O)c3cn(C)cn3)cc2CC1=O	nt	nt	-13	nt	-8
O=C(N[C@@H]1CC[C@H](CCNC(=O)C2CCC2)O[C@H]1CO)c1ccccn1	nt	nt	-8	nt	9
CC(C)NC(=O)Nc1ccc2c(c1)C(=O)N(C)C[C@@H](C)[C@@H](CN(C)C(=O)NC(C)C)O2	-18	nt	nt	nt	nt
CO[C@@H]1CN(C)C(=O)c2ccc(NC(=O)C3CC3)cc2OC[C@H](C)N(Cc2nccs2)C[C@H]1C	-14	nt	14	nt	-5
C[C@H]1CN([C@@H](C)CO)C(=O)c2cc(NC(=O)C3CC3)ccc2O[C@H]1CN(C)CC1CCCCC1	nt	nt	-6	nt	8
COc1ccc(NC(=O)N2C[C@@H]3N[C@H](C2)[C@@H]3c2ccc(-c3ccc(OC)cc3)cc2)cc1	-3	nt	nt	nt	68*
C[C@@H]1CN([C@@H](C)CO)C(=O)c2cc(-c3ccccc3)cnc2O[C@@H]1CN(C)Cc1ccccc1	38*	nt	-3	nt	2
CC(=O)Nc1ccc(CNc2ncnc3ccc(-c4c(C)noc4C)cc23)cc1	-5	-3	3	50*	-6
Cc1c(O)ccc2cc(S(=O)(=O)c3ccccc3)c(=O)oc12	4	34*	-4	1	-17
C[C@@H]1CCCCO[C@H](CN(C)C(=O)CCCN(C)C)[C@@H](C)CN([C@H](C)CO)C(=O)c2cc(NS(=O)(=O)c3ccc(Cl)cc3)ccc2O1	-3	nt	7	nt	7
O=C(CSc1ccc(C(F)(F)F)cn1)Nc1ccccc1	-6	-5	2	0	-7
CN(C)C(=O)c1cccc(-c2cnc3c(NC=O)cc(-c4ccccc4Cl)cn23)c1	14	-5	-6	35*	-10
CCCN(C)C[C@@H]1OCCCC[C@H](C)Oc2ccc(N(C)C)cc2C(=O)N([C@H](C)CO)C[C@@H]1C	nt	nt	-1	nt	8
CN(C)CC(=O)N1[C@@H]2c3ccc(-c4cccnc4)c(=O)n3C[C@H]1[C@H](CO)[C@H]2C(=O)NC1CCCC1	nt	nt	nt	nt	-2
CCCCN1C=C(C(=O)OC)C(c2ccccc2C(F)(F)F)C(C(=O)OC)=C1	12	-3	9	2	nt
